pIC50, pKi: −log10 of the molar value. Where only a bound is given, the exact number is not on record here.

The test system of assay [1] is Human immunodeficiency virus 1. Nature of the assay: Antiviral activity against multidrug-resistant HIV1 with protease L10I, V11I, T12E, I15V, L19I, R41K, M46L, L63P, A71T, V82A, L90M mutation in phytohemagglutininin-activated PBMC assessed as inhibition of p24G protein production. Type of assay: functional, organism-based. A digest of the protocol:
(§1)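 Clinical HIV-1 isolates (ERS104pre as wild-type reference; multidrug-resistant isolates with the listed protease substitutions relative to consensus type B) were tested in phytohemagglutinin-activated human peripheral blood mononuclear cells. The endpoint was inhibition of p24Gag protein production, and IC50 was determined in triplicate.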

In assay [2] the test system is Human immunodeficiency virus 1. Nature of the assay: Antiviral activity against multidrug-resistant HIV1 with protease L10I, K14R, R41K, M46L, I54V, L63P, A71V, V82A, L90M, I93L mutation in phytohemagglutininin-activated PBMC assessed as inhibition of p24Gag protein production. Type of assay: functional, organism-based. Summed up: as §1
For assay [3], the system named is Human immunodeficiency virus 1. Nature of the assay: Antiviral activity against multidrug-resistant HIV1 with protease L10I, K43T, M46L, I54V, L63P, A71V, V82A, L90M, Q92K mutation in phytohemagglutininin-activated PBMC assessed as inhibition of p24G protein production. Type of assay: functional, organism-based. A digest of the protocol: as §1
The subject of assay [4] is Human immunodeficiency virus 1. Nature of the assay: Antiviral activity against multidrug-resistant HIV1 with protease L10I, K14R, L33I, M36I, M46I, F53I, K55R, I62V, L63P, A71V, G73S, V82A, L90M, I93L mutation in phytohemagglutininin-activated PBMC assessed as inhibition of p24G protein production. Type of assay: functional, organism-based. A digest of the protocol:
as §1

Assay [5] has as its system Human immunodeficiency virus 1. Put plainly: Antiviral activity against multidrug-resistant HIV1/C with protease mutation in phytohemagglutininin-activated PBMC assessed as inhibition of p24G protein production. The assay is classed as functional, organism-based.
In assay [6] the test system is Human immunodeficiency virus 1. Put plainly: Antiviral activity against HIV1 ERS104 with protease L63P mutation in phytohemagglutininin-activated PBMC assessed as inhibition of p24G protein production. Type of assay: functional, organism-based. Summed up: as §1
The test system of assay [7] is Human immunodeficiency virus 1. Put plainly: Antiviral activity against multidrug-resistant HIV1 with protease L10I, L24I, I33F, E35D, M36I, N37S, M46L, I54V, R57K, I62V, L63P, A71V, G73S, V82A mutation in phytohemagglutininin-activated PBMC assessed as inhibition of p24G protein production. Type of assay: functional, organism-based. A digest of the protocol:
as §1

Assay [8] relates to Human immunodeficiency virus 1. Put plainly: Antiviral activity against multidrug-resistant HIV1/A with protease mutation in phytohemagglutininin-activated PBMC assessed as inhibition of p24G protein production. Type of assay: functional, organism-based.
Assay [9] concerns Human immunodeficiency virus 1. Nature of the assay: Antiviral activity against HIV1 LAI in human MT2 cells assessed as inhibition of virus-induced cytopathic effect. Type of assay: functional, organism-based. To be noted: Human immunodeficiency virus 1, LAI.
Assay [10] has as its target Protease (Human immunodeficiency virus 1, UniProt Q9YQ12). Nature of the assay: Inhibition of HIV1 protease.
Where [11] appears, read: read-out: ID50 (the source's name).

Chain of Protease (Q9YQ12 whole entry): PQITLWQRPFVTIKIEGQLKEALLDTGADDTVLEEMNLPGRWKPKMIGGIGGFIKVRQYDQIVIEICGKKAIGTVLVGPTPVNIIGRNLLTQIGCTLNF

Regarding `CC(C)CN(C[C@@H](O)[C@H](Cc1ccccc1)NC(=O)O[C@H]1CCOC1)S(=O)(=O)c1ccc(N)cc1`, the pIC50 in assay [1] is 6.47; in assay [2], 6.54; in assay [3] it was 6.52; in assay [4], 6.49; in assay [5], 6.64; in assay [6] it was 7.48. For the same compound, the pIC50 in [7] was 6.37; in assay [8] it was 7.00.
Regarding `CC(C)CN(C[C@@H](O)[C@H](Cc1ccccc1)NC(=O)O[C@H]1CO[C@H]2OCC[C@H]21)S(=O)(=O)c1ccc(N)cc1`, the pIC50 in assay [2] is 8.40; in assay [9] (setting [11]) it was 8.80; in [4], 7.59; in assay [6], 8.46; in assay [8], 8.52.
On to `COc1ccc(S(=O)(=O)N(CC(C)C)C[C@@H](O)[C@H](Cc2ccccc2)NC(=O)OC2COCCS(=O)(=O)CCOC2)cc1`, for which, in assay [9] (read-out: IC50), the pIC50 is < 6.00. Also, in assay [10], the pKi was 8.72.
Taken in the same sequence, the figures for `COc1ccc(S(=O)(=O)N(CC(C)C)C[C@@H](O)[C@H](Cc2ccccc2)NC(=O)OC2COCCN(C)CCOC2)cc1` were < 6.00 and 7.72.
With `COc1ccc(S(=O)(=O)N(CC(C)C)C[C@@H](O)[C@H](Cc2ccccc2)NC(=O)O[C@H]2CCCOCOC2)cc1`, the negative-log Ki (pKi) in [10] is 9.82.
In the case of `COc1ccc(S(=O)(=O)N(CC(C)C)C[C@@H](O)[C@H](Cc2ccccc2)NC(=O)O[C@H]2CO[C@H]3OCC[C@H]32)cc1`, the pIC50 in [9] (setting [11]) is 8.92.
In the case of `COc1ccc(S(=O)(=O)N(CC(C)C)C[C@@H](O)[C@H](Cc2ccccc2)NC(=O)O[C@@H]2CCOCOC2)cc1`, the pIC50 is 6.44 in assay [1]; 6.66 in [2]; 8.31 in assay [9] (read-out: IC50); 6.60 in [3]; 6.47 in [4]; 6.68 in [5]. Moreover, the pIC50 in assay [6] was 7.70; in assay [7], 6.30; in assay [8] it was 7.70.
The compound `COc1ccc(S(=O)(=O)N(CC(C)C)C[C@@H](O)[C@H](Cc2ccccc2)NC(=O)OC2CCCCCC2)cc1` showed a pKi in assay [10] of 7.57.
The same measure, in the same setting: next, `COc1ccc(S(=O)(=O)N(CC(C)C)C[C@@H](O)[C@H](Cc2ccccc2)NC(=O)OC2COCCOCCOC2)cc1`: 7.80; `COc1ccc(S(=O)(=O)N(CC(C)C)C[C@@H](O)[C@H](Cc2ccccc2)NC(=O)O[C@@H]2CCCCOC2)cc1`: 9.09; `COc1ccc(S(=O)(=O)N(CC(C)C)C[C@@H](O)[C@H](Cc2ccccc2)NC(=O)O[C@H]2CCCOCC2)cc1`: 9.13.
Regarding `COc1ccc(S(=O)(=O)N(CC(C)C)C[C@@H](O)[C@H](Cc2ccccc2)NC(=O)OC2COCCOCOCCOC2)cc1`, in [9] (read-out: IC50), the pIC50 was < 6.00. Moreover, the pKi in assay [10] is 8.20.
`COc1ccc(S(=O)(=O)N(CC(C)C)C[C@@H](O)[C@H](Cc2ccccc2)NC(=O)OC2COCCOCCOCCOC2)cc1`: in [10], the negative-log Ki (pKi) was 7.48.
With `COc1ccc(S(=O)(=O)N(CC(C)C)C[C@@H](O)[C@H](Cc2ccccc2)NC(=O)O[C@@H]2CCCOCOC2)cc1`, the pKi in assay [10] was 9.80.
As for `COc1ccc(S(=O)(=O)N(CC(C)C)C[C@@H](O)[C@H](Cc2ccccc2)NC(=O)O[C@H]2CCOCOC2)cc1`, the pIC50 in [9] (read-out: IC50) was 7.52. Besides, the pKi in assay [10] is 9.80.
Turning to `COc1ccc(S(=O)(=O)N(CC(C)C)C[C@@H](O)[C@H](Cc2ccccc2)NC(=O)OC2COCOC2)cc1`, the pIC50 in assay [1] was 6.52; in assay [2], 7.19; in [9] (read-out: IC50) it was 8.47; in [3], 6.96; in assay [4], 6.64; in assay [5], 6.80. Further, the pIC50 in [6] is 8.22; in [7], 6.48; in assay [8], 7.89. Further, in assay [10], the negative logarithm of the Ki (pKi) was 10.39.
`CC(C)(C)NC(=O)[C@@H]1CN(Cc2cccnc2)CCN1C[C@@H](O)C[C@@H](Cc1ccccc1)C(=O)N[C@H]1c2ccccc2C[C@H]1O`: the pIC50 in [1] was 6.54; in assay [2], < 6.00; in [3], < 6.00; in [4] it was < 6.00; in [5] it was < 6.00; in assay [6], 7.59. The pIC50 in [7] and in assay [8] was < 6.00 throughout.
Turning to `CC(C)c1nc(CN(C)C(=O)N[C@H](C(=O)N[C@@H](Cc2ccccc2)C[C@H](O)[C@H](Cc2ccccc2)NC(=O)OCc2cncs2)C(C)C)cs1` [RITONAVIR], the pIC50 was < 6.00 in assay [1]; < 6.00 in assay [2]; < 6.00 in [3]; < 6.00 in [4]; < 6.00 in assay [5]; 7.47 in assay [6]. Besides, the pIC50 in assay [7] and in assay [8] was < 6.00 throughout.

One may read the pKi as the negative decadic logarithm of the Ki, by convention in mol/L. Read a low pKi as a high Ki.
